Screens as filed in PubChem BioAssay.
S100A4 MyoIIA: inhibitors of S100A4-myosin IIA peptide binding, primary screen, biochemical, fluorescence polarization, TAMRA-MyoIIA peptide; Protein S100-A4 (Homo sapiens), P26447; inhibition, % at 10.7 µM; 360,000 tested, 0.14% active;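 active = mean inhibition of at least 70% across replicates, with every replicate also reaching that level; inconclusive = mean inhibition reaches 70% but some replicates fall short; inactive = mean inhibition below 70%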
Target sequence (P26447 whole entry, looked up): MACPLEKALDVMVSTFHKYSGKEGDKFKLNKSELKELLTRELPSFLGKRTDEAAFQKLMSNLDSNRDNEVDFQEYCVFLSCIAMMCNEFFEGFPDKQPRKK
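Assay system: human S100A4 monomer with TAMRA-labelled myosin IIA peptide / Buffer or medium: Calcium-containing HEPES buffer, pH 7.2 / Reagent: TAMRA-labelled myosin IIA heavy-chain peptide probe, 5 nM / Compound: one dose per compound / Timing: polarization read 5 min after assay mix addition, stable 5–60 min / Benchmarks: neutral control DMSO, positive control TFP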
PfHsp90 set2: growth inhibition of PfHsp90-expressing yeast, primary screen, antimalarial PfHsp90 inhibitor project, S. cerevisiae, BacTiter-Glo luminescence, single point, set 2 | BacTiter-Glo ATP, 48 h; yeast lacking PDR1 and PDR3 efflux regulators | inhibition, % at 9.4 µM | 310,000 tested, 0.32% active;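 active = every replicate shows inhibition above about 80%, whatever the replicate mean, limit read from the data; inconclusive = mean inhibition reaches the set limit but some replicate falls short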
Cneo AK release: Cryptococcus neoformans cell lysis inducers, primary screen, AK release luminescence, single concentration; AID 651654, 2012; C. neoformans lysis, adenylate kinase release luminescence, 4 h; normalised: neutral wells 0, clomiphene wells 100; lysis activity, % at 15 µM; 360,000 tested, 0.2% active;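 active = mean lysis activity across replicates of at least 80%, whatever share of replicates individually reach that level; inactive = mean lysis activity below 80%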
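Material: C. neoformans cells | Amount: Yeast cell density of 5 × 10^6 cells/mL | Medium: Fresh YPD growth medium | Dosing: Single dose | Times: Static 4 h at 37 °C with compound, 1 h detection | Detection: AK luminescence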
Ecoli rRNA inh: reduced GFP signal of wild-type E. coli, primary screen, bacterial rRNA inhibitor project, GFP/RFP fluorescence, OD600, single point; E. coli WT GFP vs humanized-ribosome RFP mutants, 24 h; hits give low values; DMSO median 0, no signal -100; 350,000 tested, 1.6% active; GFP signal change (wild-type ribosome), % (test concentration not listed);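 active = significant combined selectivity score with lowered wild-type GFP, culture density cut under 30%, mutant RFP and density less affected; inactive = any of these conditions unmet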
MLL AF4-AF9 inh: inhibitors of AF4 peptide binding to AF9, primary screen, biochemical, AlphaScreen, biotin-AF4 peptide, FLAG-AF9, single point; inhibition, % at 10 µM; 350,000 tested, 0.47% active;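 active = every replicate reaching a set inhibition limit, whatever the replicate mean, cut at about 25% in these data; inconclusive = mean inhibition reaches that limit but some replicates miss it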
Target sequence (P42568 whole entry, looked up): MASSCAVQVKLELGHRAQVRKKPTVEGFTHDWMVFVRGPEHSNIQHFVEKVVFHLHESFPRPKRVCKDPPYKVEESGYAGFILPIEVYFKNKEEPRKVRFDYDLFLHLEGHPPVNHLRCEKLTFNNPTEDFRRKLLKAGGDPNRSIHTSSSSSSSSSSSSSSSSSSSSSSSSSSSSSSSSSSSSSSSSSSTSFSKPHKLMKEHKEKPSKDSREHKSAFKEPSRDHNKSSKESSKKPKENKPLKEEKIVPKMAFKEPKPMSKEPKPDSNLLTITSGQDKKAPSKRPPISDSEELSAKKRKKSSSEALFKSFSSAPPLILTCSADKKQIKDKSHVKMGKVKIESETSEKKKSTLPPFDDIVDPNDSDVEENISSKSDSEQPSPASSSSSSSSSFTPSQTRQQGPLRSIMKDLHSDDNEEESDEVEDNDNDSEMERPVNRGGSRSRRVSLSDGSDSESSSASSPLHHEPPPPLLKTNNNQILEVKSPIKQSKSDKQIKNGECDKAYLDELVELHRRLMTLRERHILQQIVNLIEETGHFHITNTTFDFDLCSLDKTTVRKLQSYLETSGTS
DENV2 CPE rescue: inhibitors of DENV2 cytopathic effect, primary screen, cell-based, plate reader, single concentration. DENV2-infected cells, cytopathic effect rescue. CPE inhibition, % at 9.99 µM. 350,000 tested, 1.7% active. AID 651640, 2012; in the data active = CPE inhibition above about 20%, passing the limit was not always enough; inconclusive = no clear call, values can overlap the other calls; tested in BHK-21 cells
Each line names hits and unclear results; the compound was inactive in the other large screens; ! = not active in a repeat. Hits are enriched below; roughly 3.2% of the tested compounds scored in any of these assays.

Cc1cc(C)nc(N/N=C/c2ccccc2OCc2ccccc2)n1	DENV2 CPE rescue 79
Cc1ccc(S(=O)(=O)Nc2ccc3c(c2)CC(=O)N([C@@H](C)CO)C[C@@H](C)[C@H](CN(C)C(=O)Nc2cccc4ccccc24)O3)cc1	none (no result: PfHsp90 set2, Cneo AK release)
COc1cc(/C=C/C(=O)OCC(=O)N2CCCc3ccccc32)ccc1OCC#N	Ecoli rRNA inh -24
COc1ccccc1-c1ccc([C@H]2[C@H](C#N)N[C@@H]2CO)cc1	none (no result: PfHsp90 set2)
CC=Cc1ccc2n(c1=O)C[C@H]1[C@H](CO)[C@@H](C(=O)NC3CCC3)N(S(C)(=O)=O)[C@@H]21 (mixture of isomers)	none (no result: PfHsp90 set2)
C[C@@H]1CCCCO[C@H](CN(C)CC2CCCCC2)[C@@H](C)CN([C@H](C)CO)C(=O)c2cc(NS(=O)(=O)c3ccc(Cl)cc3)ccc2O1	none (no result: S100A4 MyoIIA, PfHsp90 set2, MLL AF4-AF9 inh)
C[C@@H]1CN([C@@H](C)CO)C(=O)c2cc(N(C)C)ccc2O[C@H]1CN(C)C(=O)Nc1ccccc1	none (no result: S100A4 MyoIIA, PfHsp90 set2, Cneo AK release, DENV2 CPE rescue)
CCC(=O)c1ccc(OCC(=O)Nc2nc(C)cs2)cc1	Ecoli rRNA inh -27
CN(C(=O)c1ccc(NC(=O)Cc2cccc(NC(=O)C3CCN(C(=O)C4CCCCC4)CC3)c2)cc1)C1CC1	none
C/C=C/c1ccc2c(c1)O[C@@H](CN(C)C(=O)Nc1ccccc1)[C@H](C)CN([C@H](C)CO)S2(=O)=O	DENV2 CPE rescue 28 (no result: PfHsp90 set2)
COc1ccc([C@H]2CC(=O)c3c(O)cc(O)cc3O2)cc1O	Ecoli rRNA inh -23 (no result: Cneo AK release)
C[C@H](O)C#Cc1ccc2c(c1)O[C@@H](CN(C)C(=O)Nc1ccccc1)[C@H](C)CN([C@H](C)CO)S2(=O)=O	none (no result: PfHsp90 set2)
O=S(=O)(N[C@H]1CC[C@H](CCn2cc(-c3ccccn3)nn2)O[C@H]1CO)c1cccc(Cl)c1	none (no result: PfHsp90 set2)
COc1ccc(C2=Nn3c(nnc3-c3ccccc3Cl)SC2)cc1OC1CCOC1 (configuration not stated)	none
COc1ccc(NC(=O)COC(=O)Cc2coc3cc(OC)ccc23)c(OC)c1	Ecoli rRNA inh -33.9
COc1ccc2c3c([nH]c2c1)[C@@H](CO)N(C(=O)Nc1ccc(F)cc1)CC31CCN(CC2CC2)CC1	DENV2 CPE rescue 56 (no result: PfHsp90 set2, Cneo AK release)
O=c1[nH]c2ccc(Br)cc2c(-c2ccccc2)c1N1CCOCC1	MLL AF4-AF9 inh 25
Cc1c(C(=O)Cc2ccccc2)n(C)c2ccccc12	Ecoli rRNA inh -26 (no result: Cneo AK release, DENV2 CPE rescue)
CCCC#Cc1ccc2c(c1)O[C@@H](CN(C)CC1CCCC1)[C@H](C)CN([C@H](C)CO)S2(=O)=O	DENV2 CPE rescue 60 (no result: PfHsp90 set2, Cneo AK release)
COC(=O)C1=C(C)NC(C)=C(C(=O)OC)C1C(=O)OCC(=O)N1c2ccccc2CC1C (configuration not stated)	Ecoli rRNA inh -12
C[C@@H]1CN([C@@H](C)CO)C(=O)c2cc(NS(=O)(=O)c3ccccc3)ccc2O[C@@H](C)CCCCO[C@H]1CN(C)Cc1ccncc1	none (no result: PfHsp90 set2)
C[C@@H]1CN([C@H](C)CO)S(=O)(=O)c2ccc(-c3cccc(C(=O)N(C)C)c3)cc2O[C@H]1CN(C)C(=O)Nc1ccc(F)cc1	DENV2 CPE rescue 27! (no result: PfHsp90 set2)
CCCNC(=O)N1[C@H](CO)[C@H](c2ccccc2)[C@@H]1CNC(=O)c1ccccc1	DENV2 CPE rescue 33 (no result: PfHsp90 set2)
CON(C)C(=O)CCN(Cc1ccccc1)C(=O)OC(C)(C)C	none
O=C(c1ccc([N+](=O)[O-])cc1)N(c1ccccn1)c1ccccn1	none (no result: PfHsp90 set2, Cneo AK release)
Cc1ccc(S(=O)(=O)N[C@H]2CC[C@H](CC(=O)N3CCC(Cc4ccccc4)CC3)O[C@@H]2CO)cc1	none (no result: PfHsp90 set2)
CC(C)(C)c1cc(NCc2ccccn2)n2ncc(-c3ccccc3)c2n1	PfHsp90 set2 108 (no result: Cneo AK release)
O=C1O[C@@H](c2ccccc2)[C@@H](c2ccccc2)N2[C@@H](c3ccc(O)cc3)[C@]3(C(=O)Nc4ccc(C#CC5(O)CCCCCC5)cc43)[C@@H](C(=O)NC[C@H](O)c3ccccc3)[C@H]12	none (no result: PfHsp90 set2, Ecoli rRNA inh)
CN(C)C(=O)C[C@H]1C[C@H]2c3cc(NC(=O)c4ccc5c(c4)OCO5)ccc3O[C@H]2[C@H](CO)O1	none (no result: PfHsp90 set2)
O=C(CN1CCOCC1)N1CCCCN2[C@@H](CO)[C@@H](c3ccc(C#Cc4ccccc4)cc3)[C@@H]2C1	none (no result: PfHsp90 set2)
C[C@H]1CN([C@@H](C)CO)S(=O)(=O)c2ccc(C#CC(C)(C)O)cc2O[C@@H]1CN(C)C(=O)C1CCCCC1	none (no result: PfHsp90 set2)
CC(C)n1cnc2c(N(C)c3cccc(Cl)c3)nc(N(CCO)CCO)nc21	Ecoli rRNA inh -33
Cc1noc(C)c1NC(=O)Nc1ccc2c(c1)CC(=O)N([C@H](C)CO)C[C@@H](C)[C@@H](CN(C)C)O2	none (no result: PfHsp90 set2)
CCCCCCCC(=O)Nc1cc(C(=O)NCc2ccc(C)cc2)ccc1N1CCC2(CC1)CC(c1ccccc1)=NO2	DENV2 CPE rescue 27
C[C@@H]1CN([C@H](C)CO)S(=O)(=O)c2ccc(C#Cc3ccccc3)cc2O[C@@H]1CN(C)CC1CC1	none (no result: PfHsp90 set2)
COc1ccc(CN(C)C[C@@H]2Oc3ccc(NC(=O)Nc4ccc(F)cc4)cc3CC(=O)N([C@H](C)CO)C[C@H]2C)cc1	Cneo AK release 115 (no result: PfHsp90 set2)
Cc1csc(-c2nc3ccccc3n2C(C(=O)NC(C)(C)C)c2ccccc2)c1 (configuration not stated)	DENV2 CPE rescue 22 (no result: PfHsp90 set2, Cneo AK release, MLL AF4-AF9 inh)
C[C@H](CO)N1C[C@H](C)[C@@H](CN(C)Cc2ccncc2)Oc2ccc(NC(=O)Cn3cnnn3)cc2CC1=O	none (no result: PfHsp90 set2)
CO[C@@H]1CC[C@@H]2CCOc3c(C#N)cccc3C(=O)N(C)C[C@H](c3ccccc3)CC(=O)N(C)C[C@@H]1O2	Cneo AK release 83 (no result: PfHsp90 set2)
C[C@@H]1CN([C@@H](C)CO)C(=O)c2cccc(NC(=O)Nc3cccc4ccccc34)c2O[C@H]1CN(C)C(=O)Nc1ccccc1	S100A4 MyoIIA 105 (no result: PfHsp90 set2)
CCCNC(=O)N1[C@@H](CO)[C@@H](c2ccccc2)[C@@H]1CNC(=O)c1ccccc1	none (no result: PfHsp90 set2)
C[C@H](O)C#Cc1ccc2c(c1)O[C@@H](CN(C)C(=O)CN(C)C)[C@@H](C)CN([C@H](C)CO)S2(=O)=O	none (no result: PfHsp90 set2)
COc1ccc(S(=O)(=O)Nc2ccc3c(c2)CC(=O)N([C@H](C)CO)C[C@H](C)[C@H](CN(C)Cc2ccc(Cl)c(Cl)c2)O3)cc1	DENV2 CPE rescue inconclusive (no result: PfHsp90 set2)
CCc1cccc2c(C(=O)COC(=O)c3ccc([N+](=O)[O-])s3)c[nH]c12	PfHsp90 set2 inconclusive (no result: Cneo AK release)
CN(CCC1CCCCO1)C(=O)CCc1nnc(CCc2ccccc2)o1 (configuration not stated)	DENV2 CPE rescue 61
C[C@@H]1CN([C@H](C)CO)C(=O)c2cc(NC(=O)Nc3cccc4ccccc34)ccc2O[C@@H](C)CCCCO[C@@H]1CN(C)CC1CCCCC1	DENV2 CPE rescue 45 (no result: PfHsp90 set2)
C[C@@H]1CN([C@@H](C)CO)C(=O)c2cc(N(C)C)ccc2O[C@@H](C)CCCCO[C@H]1CN(C)Cc1ccc2c(c1)OCO2	none (no result: PfHsp90 set2)
